Values after ≈ are worked out from the molar mass of the structure shown. Blank lines part the entries; values can stand above or below the compound they belong to.
Experiments:
[1] = species: Mus musculus; experiment: Activation of UTRN promoter in mouse H2K cells assessed as upregulation of UTRN production after 48 hrs by luciferase reporter linked assay; format: functional, cell-based; conditions: Mus musculus, H2K, 48 h
Method in brief: (§1)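 H2K myoblasts stably carrying a utrophin (UTRN) promoter–luciferase reporter were plated 24 h before dosing and exposed to compound for 48 h. Luciferase was read by luminescence (Steady-Glo). The primary screen was at 10 μM and the secondary at six concentrations for EC50, both in triplicate. Non-EC50 values are % of the reference upregulator's maximum, given with the concentration at maximum.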

[2] = species: Mus musculus; experiment: Activation of UTRN promoter in mouse H2K cells assessed as upregulation of UTRN production at 10 uM after 48 hrs by luciferase reporter linked assay; format: functional; method in brief: as §1
[3] = Half life in mouse liver microsomes; format: ADME, Microsome
[4] = Half life in human liver microsomes; format: ADME, Microsome
[5] = tested on: Mus musculus; experiment: Tmax in CD1 mouse at 10 mg/kg, ip; format: ADME, organism-based; set-up: dose 10 mg/kg, route intraperitoneal; conditions: in vivo
Method in brief: (§2)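 Male CD1 mice were dosed i.p. at 10 mg/kg in 95% PBS containing 0.1% Tween 20 and 5% DMSO. Plasma was sampled at 5–360 or 5–480 min. AUC is in μg.min/mL. Half-life was not calculated where the log concentration–time plot lacked a linear region of at least three points.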

[6] = tested on: Mus musculus; experiment: AUC in CD1 mouse at 10 mg/kg, ip; format: ADME, organism-based, Plasma; set-up: dose 10 mg/kg, route intraperitoneal; conditions: in vivo; method in brief: as §2
[7] = tested on: Mus musculus; experiment: Cmax in CD1 mouse at 10 mg/kg, ip; format: ADME, organism-based; set-up: dose 10 mg/kg, route intraperitoneal; conditions: in vivo; method in brief: as §2
[8] = Aqueous solubility of the compound by turbidimetry; format: physicochemical; conditions: buffer
Method in brief: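 Turbidimetric aqueous solubility, reported as the final test compound concentration.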

[9] = tested on: Mus musculus; experiment: Half life in CD1 mouse at 10 mg/kg, ip; format: ADME, organism-based; set-up: dose 10 mg/kg, route intraperitoneal; conditions: in vivo; method in brief: as §2
[10] = species: Mus musculus; experiment: Activation of UTRN promoter in mouse H2K cells assessed as upregulation of UTRN production at 3 uM after 48 hrs by luciferase reporter linked assay; format: functional; method in brief: as §1
[11] = species: Mus musculus; experiment: Activation of UTRN promoter in mouse H2K cells assessed as upregulation of UTRN production at 30 uM after 48 hrs by luciferase reporter linked assay; format: functional; method in brief: as §1
[12] = species: Mus musculus; experiment: Activation of UTRN promoter in mouse H2K cells assessed as upregulation of UTRN production at 3 uM after 72 hrs by RT-PCR analysis; format: functional
Method in brief: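 H2K cells were seeded at 25000 per well, left 24 h, then dosed for 72 h in 1% DMSO final. Total RNA was extracted and reverse transcribed. qPCR used an amplicon spanning the UTRN exon 3–4 boundary, with β-actin as the endogenous control, and was quantified by ΔΔCT. Values are % UTRN relative to DMSO control (=100), with P value.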

SMILES: CCS(=O)(=O)c1ccc2oc(-c3ccc4c(c3)CCCC4)nc2c1
- Activity [2]: 51%

SMILES: Nc1ccc(-c2nc3cc(N)ccc3o2)c(O)c1
- EC50 [1]: 3.5 µM

SMILES: CCCS(=O)(=O)c1ccc2oc(-c3ccc(Cl)cc3)nc2c1
- EC50 [1]: > 30 µM

SMILES: Cc1ccc(-c2nc3cc(NC(=O)C(C)C)ccc3o2)cc1
- Activity [2]: 95%

SMILES: CCC(=O)c1ccc2oc(-c3ccc(Cl)cc3)nc2c1
- half-life [3]: 13 min
- EC50 [1]: 0.9 µM

SMILES: CC(C)C(=O)Nc1ccc2oc(-c3ccc(Cl)cc3)cc2c1
- EC50 [1]: > 30 µM

SMILES: O=S(=O)(O)c1ccc2oc(-c3ccc(Cl)cc3)nc2c1
- EC50 [1]: > 30 µM

SMILES: CCS(=O)(=O)c1ccc2oc(-c3ccc4[nH]ccc4c3)nc2c1
- Activity [2]: 81%

SMILES: NS(=O)(=O)c1ccc2oc(-c3ccc(Cl)cc3)nc2c1
- Activity [11]: 60%

SMILES: CC(C)C(=O)Nc1ccc2oc(-c3ccc(Cl)cc3)nc2c1
- half-life [3]: 19.3 min
- half-life [4]: 286 min
- Tmax [5]: 15 min
- AUC [6]: 3820 ng·h/mL
- Cmax [7]: 2807 ng/mL
- solubility kinetic [8]: 3 µM (≈ 0.944 µg/mL)
- EC50 [1]: 0.4 µM
- t1/2 [9]: 136 min

SMILES: CCS(=O)(=O)c1ccc2nc(-c3ccc(Cl)c(Cl)c3)oc2c1
- EC50 [1]: 10.6 µM

SMILES: Nc1ccc2oc(-c3ccc(Cl)c(Cl)c3)nc2c1
- Activity [10]: 107%

SMILES: CCS(=O)(=O)c1ccc2oc(C3CCc4ccccc4C3)nc2c1 (stereo not given)
- Activity [2]: 32%

SMILES: CC(C)C(=O)Nc1cc2oc(-c3ccc(Cl)cc3)nc2cc1Cl
- EC50 [1]: > 30 µM

SMILES: CCC(=O)Nc1ccc2oc(-c3ccc(Cl)cc3)nc2c1
- Activity [10]: 85%

SMILES: CC(C)C(=O)Nc1ccc2oc(-c3ccc(C(F)(F)F)cc3)nc2c1
- Activity [2]: 22%

SMILES: CCS(=O)(=O)c1ccc2oc(-c3cnc4ccccc4c3)nc2c1
- EC50 [1]: > 30 µM

SMILES: CC(C)C(=S)Nc1ccc2oc(-c3ccc(Cl)cc3)nc2c1
- EC50 [1]: > 30 µM

SMILES: CS(=O)(=O)c1ccc2oc(-c3ccc(Cl)cc3)nc2c1
- Activity [2]: 53%

SMILES: CCS(=O)(=O)c1ccc2nc(-c3ccc(Cl)cc3)oc2c1
- EC50 [1]: > 30 µM

SMILES: CCS(=O)(=O)c1ccc2oc(-c3ccc4nccnc4c3)nc2c1
- EC50 [1]: > 30 µM

SMILES: CCS(=O)(=O)c1ccc2oc(-c3ccc4occc4c3)nc2c1
- Activity [2]: 73%

Continued, in another order:

- EC50 [1]: > 30 µM
SMILES: CC(C)NC(=O)c1ccc2oc(-c3ccc(Cl)cc3)nc2c1

- EC50 [1]: > 30 µM
SMILES: CCS(=O)(=O)c1ccc2oc(-c3ccc(-c4ccccc4)cc3)nc2c1

- EC50 [1]: > 30 µM
SMILES: CCS(=O)(=O)c1ccc2oc(-c3ccc(Cl)cn3)nc2c1

- half-life [3]: 30.6 min
- half-life [4]: 69 min
- Tmax [5]: 5 min
- AUC [6]: 9650 ng·h/mL
- Cmax [7]: 5650 ng/mL
- solubility kinetic [8]: 10 µM (≈ 3.22 µg/mL)
- EC50 [1]: 5 µM
- t1/2 [9]: 131 min
SMILES: CCS(=O)(=O)c1ccc2oc(-c3ccc(Cl)cc3)nc2c1

- EC50 [1]: 3.5 µM
SMILES: CCCC(=O)Nc1ccc2oc(-c3ccc(Cl)cc3)nc2c1

- half-life [4]: 20 min
- EC50 [1]: 2.3 µM
SMILES: CCS(=O)(=O)c1ccc2oc(-c3ccc4c(c3)CCC4)nc2c1

- half-life [3]: 33.4 min
SMILES: CS(=O)(=O)c1ccc2oc(-c3ccc4ccccc4c3)nc2c1
- Activity [10]: 95%

- EC50 [1]: 1.9 µM
SMILES: CCS(=O)(=O)c1ccc2oc(-c3ccc4ncccc4c3)nc2c1

- EC50 [1]: 3 µM
SMILES: CC(C)C(=O)Nc1ccc2nc(-c3ccc(Cl)cc3)oc2c1

- EC50 [1]: > 30 µM
SMILES: CCS(=O)(=O)c1ccc2oc(-c3cccc4ccccc34)nc2c1

- EC50 [1]: > 30 µM
SMILES: CC(C)CNc1ccc2oc(-c3ccc(Cl)cc3)nc2c1

- EC50 [1]: 10.2 µM
SMILES: CC(C)S(=O)(=O)c1ccc2oc(-c3ccc(Cl)cc3)nc2c1

- EC50 [1]: > 30 µM
SMILES: Cc1ccc(-c2nc3c(NC(=O)C(C)C)cccc3o2)cc1

- EC50 [1]: 1.5 µM
SMILES: CC(C)C(=O)Nc1ccc2oc(-c3ccc(Cl)c(Cl)c3)nc2c1
- Activity [12]: 128.2%

- EC50 [1]: 0.8 µM
SMILES: CCC(=O)Nc1ccc2oc(-c3ccccc3)nc2c1

- EC50 [1]: > 30 µM
SMILES: CC(C)S(=O)(=O)Nc1ccc2oc(-c3ccc(Cl)cc3)nc2c1

- EC50 [1]: > 30 µM
SMILES: CCS(=O)(=O)c1ccc2oc(-c3cccc(Cl)c3)nc2c1

- solubility kinetic [8]: 100 µM (≈ 28.7 µg/mL)
SMILES: CCS(=O)(=O)c1ccc2oc(-c3ccccc3)nc2c1
- Activity [2]: 69%

- EC50 [1]: > 30 µM
SMILES: O=C(Nc1ccc2oc(-c3ccc(Cl)cc3)nc2c1)c1ccccc1
